Compound activity: PubChem BioAssay, several laboratories
AI-2 QS mod – Vibrio harveyi AI-2 quorum sensing modulators, primary screen, JMH597 strain, luminescence/OD600 ratio. Vibrio harveyi JMH597 AI-2 luminescence/OD600 ratio, 9 h; active compounds read low; strain lacks LuxN and CqsS sensors; 0 = neutral-control median. activity change, % at 7.5 µM. 0.4% of 300,000 active. AID 2094, 2009; in the data active = activity change below about -75%, passing the limit was not always enough;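 note: luminescence divided by OD600 gain over 9 h not by final OD600 alone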
AHR act – AHR activators, primary screen, cell-based, luminescence, luciferase reporter, human. 2.5% of 320,000 active. activation, % at 5 µM. AHR-responsive luciferase reporter cells. Aryl hydrocarbon receptor (Homo sapiens), P35869; in the data active = activation above about 47%;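 note: 0% = vehicle wells and 100% = reference agonist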
MsrA act – bovine MsrA enzyme activators, primary screen, biochemical, absorbance, HTS; Methionine sulfoxide reductase A (Bos taurus); purified bovine MsrA, absorbance read-out; activation, % at 10.6 µM; 0.3% of 360,000 active; AID 602163, 2012; in the data active = activation above about 7.5%;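 note: 0% = vehicle and 100% = reference activator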
TbMetRS inhib – T. brucei MetRS inhibitors, primary screen, biochemical, luminescence | AID 624268, 2012 | purified T. brucei MetRS, ATP depletion, Kinase-Glo luminescence | inhibition, % at 11.9 µM | methionyl-tRNA synthetase (Trypanosoma brucei brucei) | 0.4% of 360,000 active;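 active = inhibition above a per-plate cutoff of the control wells' mean inhibition plus 3 SD, cut at about 5.5% in these data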;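 note: 0% = DMSO wells median and 100% = median of wells with control inhibitor compound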
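technique = Kinase-Glo luminescence, ATP depletion format | system = purified MetRS (methionyl-tRNA synthetase) enzyme from Trypanosoma brucei | timing = 15 min preincubation, 2 h reaction, all 25 °C | evaluation = percent inhibition versus plate control medians | dosing = single dose, 11.9 µM final nominal, 0.9% final DMSO | also added = substrates ATP, L-methionine and bulk Escherichia coli tRNA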
m5-HT2A agonist – mouse Htr2a agonists via beta-arrestin recruitment, primary screen, cell-based, luminescence | 5-hydroxytryptamine receptor 2A (Mus musculus), P35363 | CHO-K1 mHTR2A beta-arrestin complementation; percent of 30 µM serotonin response | activation, % at 7.6 µM | 0.66% of 360,000 active;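 active = activation above a run cutoff, the mean activation of all tested compounds plus 3 SD, cut at about 14% in these data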;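 note: 0% = plate median of compound wells and 100% = 30 µM serotonin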
Target sequence (P35363 whole entry, looked up): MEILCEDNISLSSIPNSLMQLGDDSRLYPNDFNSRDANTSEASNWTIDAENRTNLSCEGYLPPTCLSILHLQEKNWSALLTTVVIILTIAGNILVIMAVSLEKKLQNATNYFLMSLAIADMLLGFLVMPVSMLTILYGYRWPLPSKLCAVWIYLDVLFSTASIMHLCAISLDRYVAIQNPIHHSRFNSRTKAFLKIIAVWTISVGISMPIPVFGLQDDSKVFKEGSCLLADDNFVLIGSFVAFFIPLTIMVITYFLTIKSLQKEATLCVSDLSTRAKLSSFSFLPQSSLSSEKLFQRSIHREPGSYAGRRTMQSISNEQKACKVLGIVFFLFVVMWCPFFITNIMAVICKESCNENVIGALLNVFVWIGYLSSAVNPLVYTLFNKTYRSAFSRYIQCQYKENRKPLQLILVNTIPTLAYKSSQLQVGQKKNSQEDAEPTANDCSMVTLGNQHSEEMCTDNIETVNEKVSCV
MsrA inhibitor – bovine MsrA enzyme inhibitors, primary screen, biochemical, absorbance, HTS | purified bovine MsrA, absorbance read-out | inhibition, % at 15.5 µM | 0.75% of 360,000 active | AID 651718, 2012; in the data active = inhibition above about 4.5%;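 note: 0% = vehicle wells with enzyme and 100% = reference inhibitor wells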
AHR act cf – AHR activators, confirmation, cell-based, luminescence, luciferase reporter, human | activation, % at 9 µM | human cells, AHR-responsive luciferase reporter | 87% of 2,300 active | shares compounds with AHR act; in the data active = activation above about 49%;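 note: HepG2 hepatoma cells carrying a DRE-driven firefly luciferase reporter; 0% = vehicle wells and 100% = reference agonist wells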
PXR act counter – human PXR activators, counter-screen for AHR activator project, cell-based, luciferase luminescence | cell-based PXR reporter | activation, % at 11.6 µM | shares compounds with AHR act | 88% of 2,300 active; in the data active = activation above about 11%;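 note: human hepatoma DPX-2 cells expressing full-length human PXR; 0% = DMSO and 100% = reference agonist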
* marks the source's active call; other numbers are inactive results; / = no result given. Shown are actives, neighbours in structure and some others; about 4.4% of the full set was active somewhere.

SMILES	AI-2 QS mod	AHR act	MsrA act	TbMetRS inhib	m5-HT2A agonist	MsrA inhibitor	AHR act cf	PXR act counter
Cc1cc(C)n(-c2ccc(C(=O)N3CCN(S(=O)(=O)c4ccc(Cl)cc4)CC3)cc2)n1	/	1	-1	0	-3	0	/	/
COc1ccccc1OCC(O)Cn1c(=N)n(Cc2ccccc2)c2ccccc21 (stereo not drawn)	5	28	-4	-1	-6	0	/	/
O=C(Nc1nccs1)c1cc2c(s1)-c1ccccc1OC2	20	150*	-2	0	-4	2	115*	20*
O=C(Nc1ccc2c(c1)OCO2)Nc1ccc2c(c1)OCO2	-1	106*	-6	0	5	1	45	28*
NS(=O)(=O)c1ccc(N/N=C/c2ccccc2C(=O)O)c([N+](=O)[O-])c1	22	26	-9	0	-5	4	/	/
O=c1c2ccc(Cl)cc2nc2n1CC/C2=C\c1cccc(O)c1	15	12	-1	0	6	1	/	/
CCOc1ccc2[nH]c3c(NCCOC)ncnc3c2c1	11	85*	-1	1	-1	0	116*	39*
CCN=C(Nc1ccc(Cl)cc1)c1cccnc1	20	104*	-3	0	2	-1	81*	35*
CN(C)/C=C1\N=C(c2ccc(Cl)cc2Cl)OC1=O	4	-9	-2	0	1	2	/	/
CCOC(=O)C(=O)N(C)c1c(CC)nc2c(OCc3ccccc3OC)cccn12	/	/	-2	0	-4	0	/	/
CC(=O)n1cc(/C=N/NC(=O)c2sc(C)nc2C)c2ccccc21	24	94*	-4	0	4	3	64*	/
O=c1ccc(Cl)nn1-c1ccccc1	14	1	-2	0	1	0	/	/
COc1ccc(CN2CCNC(=O)C2CC(=O)N(C)C2CCOCC2)cc1OC (stereo not drawn)	/	/	-2	0	-3	-1	/	/
Cc1ccc(/C=C(/C#N)C(=O)NC(C)c2ccccc2)o1 (stereo not drawn)	11	-5	-11	-2	-4	3	/	/
Cc1cc2cc(C)c(NCCNC(=O)c3cccs3)nc2cc1C	17	97*	-1	0	-6	1	64*	22*
O=C(Cn1nnc(N2CCOCC2)n1)NN=Cc1ccccc1Cl	/	/	/	/	/	0	/	/
Cc1oc2c(cc(NS(=O)(=O)c3cccs3)c3ccccc32)c1C(=O)OC(C)C	26	92*	-7	-2	-2	2	92*	162*
Cc1cccc(-n2ncc3c(NCCCn4ccnc4)ncnc32)c1	13	83*	-4	-1	-5	-1	57*	45*
CC(NC(=O)Nc1ccc(Cl)cc1)C1CCCO1 (stereo not drawn)	-1	5	-6	0	0	0	/	/
O=C(Nc1ccc2c(c1)OCO2)c1ccc2c(c1)OCO2	23	91*	-1	-1	1	0	19	18*
COc1cccc(CNC(=O)[C@H]2CCCN2C(=O)[C@H]2CCCN2)c1	/	/	/	/	/	0	/	/
COc1cc([N+](=O)[O-])ccc1NC(=O)/C=C/C(=O)O	15	0	-6	0	1	1	/	/
COC(=O)C1=C(C)N(Cc2cccc(C(F)(F)F)c2)C(=NCc2ccc(OC)cc2)NC1c1cccc(C(F)(F)F)c1 (stereo not drawn)	/	/	/	/	/	1	/	/
Cn1c(C(O)c2ccc(Cl)cc2)nc(Cl)c1Cl (stereo not drawn)	-5	88*	2	0	-3	-2	114*	71*
COc1ccccc1-c1nnc(SCC(=O)Nc2c(Cl)cccc2Cl)o1	4	80*	-3	0	2	1	95*	83*
SMILES	AI-2 QS mod	AHR act	MsrA act	TbMetRS inhib	m5-HT2A agonist	MsrA inhibitor	AHR act cf	PXR act counter
Nc1c(C(=O)c2ccc(F)cc2)oc2ccccc12	-3	92*	-9	0	-6	2	156*	16*
O=C(Nc1cccc(Cl)c1)c1ccc(NCC2CCCO2)c([N+](=O)[O-])c1 (stereo not drawn)	19	91*	-10	-1	-5	1	6	30*
CCCn1cnnc1CNC(=O)[C@@H](Cc1ccccc1)NC(=O)[C@H]1O[C@@H](n2ccc(=O)[nH]c2=O)[C@H](O)[C@@H]1O	/	/	/	/	/	0	/	/
Cc1cccc(Nc2nc(N)nc(CSc3nccc(C)n3)n2)c1	26	103*	-1	1	-2	0	103*	119*
COc1cccc(-c2nn(C)c3sc(C(=O)NCc4ccco4)cc23)c1	-10	95*	-10	-1	-8	1	130*	44*
O=C(O)c1ccc2c(c1)C(=O)N([C@H](Cc1cccc3ccccc13)C(=O)O)C2=O	/	/	-1	1	-2	0	/	/
N#Cc1ccc(COC(=O)c2cnc(Cl)c(Cl)c2)cc1	12	1	-4	0	2	-1	/	/
O=C1CCC(=O)N1c1ccc(CSc2nc3ccccc3[nH]2)cc1	6	7	-1	0	5	1	/	/
Clc1cc(Cl)c(OCCCCn2cncn2)c(Cl)c1	25	40	-2	0	-1	3	/	/
CCCCN(C(=O)Cc1ccc2c(c1)OCCO2)c1c(N)n(CC(C)C)c(=O)[nH]c1=O	/	/	0	0	1	0	/	/
N#Cc1ccccc1NC(=O)c1ccccc1OCC(=O)NCc1ccco1	20	117*	-7	-1	0	/	109*	47*
CCCCC(=O)N(C)c1c(CC)nc2c(OCc3ccc(C(F)(F)F)cc3)cccn12	/	/	0	0	-7	-1	/	/
Cc1ccc2c(C(=O)CNc3nncs3)c(C)[nH]c2c1	9	106*	-3	0	-5	0	36	17*
Fc1cccc2sc(Nc3nc4cc5c(cc4s3)OCO5)nc12	6	130*	-5	0	11	4	121*	12*
CN(C)Cc1ncccc1Oc1nc2cc(-c3cccc(Cl)c3)sc2c(=O)n1C	/	/	0	0	-2	1	/	/
C/C(=N\Nc1nc2ccccc2s1)c1ccc2c(c1)OCO2	-2	90*	0	1	-4	2	112*	31*
